# The source made the active and inactive calls. The rule behind the calls is not given here.
# How the values were obtained:
# [1] = biological target: MMP-2/MMP-9 (Homo sapiens) (UniProt P08253+P14780); assay: Selectivity ratio of IC50 for human recombinant MMP9 to IC50 for human recombinant MMP2
# Method in brief: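 IC50 values against MMP-2 and MMP-9 were each measured by a fluorimetric enzyme assay, with a reference inhibitor run alongside as positive control. The selectivity ratio is the MMP-9 IC50 divided by the MMP-2 IC50.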
# [2] = biological target: 72 kDa type IV collagenase (Homo sapiens, UniProt P08253); assay: Inhibition of human recombinant MMP2 using Mca-Pro-Leu-Gly-Leu-Dpa-Ala-Arg-NH2 as substrate preincubated for 60 mins followed by substrate addition by fluorimetric analysis
# [3] = biological target: Matrix metalloproteinase-9 (Homo sapiens, UniProt P14780); assay: Inhibition of human recombinant MMP9 using Mca-Pro-Leu-Gly-Leu-Dpa-Ala-Arg-NH2 as substrate preincubated for 60 mins followed by substrate addition by fluorimetric analysis
# [4] = Oral bioavailability in Sprague-Dawley rat at 10 mg/kg by LC-MS/MS method; format: ADME, organism-based; settings: in vivo
# [5] = Terminal half life in Sprague-Dawley rat at 10 mg/kg, iv by LC-MS/MS method; format: ADME, organism-based; settings: in vivo, read-out: beta t1/2 (converted)
# Method in brief: (§1)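 Sprague-Dawley rats were dosed at 10 mg/kg, either intravenously or orally. AUC0-24h, AUC0-∞, Vz, t1/2z and CLz were derived for each route.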
# [6] = Apparent clearance in Sprague-Dawley rat at 10 mg/kg, po after 15 mins to 24 hrs by LC-MS/MS method; format: ADME, organism-based; settings: in vivo, read-out: CL(app) (converted); method in brief: as §1
# HEY [7] = assay: Antimigratory activity in human HEY cells at 50 uM after 24 hrs by crystal violet staining-based Transwell assay; format: functional
# Method in brief: (§2)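 Human ovarian cancer HEY cells were tested in a matrigel-based Transwell invasion assay, with cells invading the matrigel membrane and migrating from the upper to the lower chamber. Treatment was at 12.5, 25 and 50 µM for 24 h, with a DMSO control. Cells per view were counted after crystal violet staining. Treated groups were compared with control by t test.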
# HEY [8] = assay: Antiinvasive activity in human HEY cells assessed as reduction in number of cells invading matrigel membrane after 24 hrs by crystal violet staining-based Transwell assay; format: functional, cell-based; method in brief: as §2
# [9] = AUC (0 to 24 hrs) in Sprague-Dawley rat at 10 mg/kg, iv by LC-MS/MS method; format: ADME, organism-based; set-up: time < 24 hr, dose 10 mg/kg, route intravenous; settings: in vivo
# [10] = Terminal half life in Sprague-Dawley rat at 10 mg/kg, po by LC-MS/MS method; format: ADME, organism-based; settings: in vivo, read-out: beta t1/2 (converted); method in brief: as §1
# [11] = Lipid-water partition coefficient, logP of compound; format: physicochemical
# Rattus norvegicus = assay: Apparent volume of distribution in Sprague-Dawley rat at 10 mg/kg, po after 15 mins to 24 hrs by LC-MS/MS method; format: ADME, organism-based; settings: in vivo; method in brief: as §1
# HEY [12] = assay: Cytotoxicity against human HEY cells at 6.25 to 100 uM after 48 hrs by MTT assay relative to control; format: cell-based
# Method in brief: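 HEY cell viability was measured by MTT assay after exposure to 6.25–100 µM, with DMSO as control. Medium was checked by microscope for solid particles.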
# [13] = Apparent clearance in Sprague-Dawley rat at 10 mg/kg, iv after 15 mins to 24 hrs by LC-MS/MS method; format: ADME, organism-based; settings: in vivo, read-out: CL(app) (converted); method in brief: as §1
# [14] = AUC (0 to 24 hrs) in Sprague-Dawley rat at 10 mg/kg, po by LC-MS/MS method; format: ADME, organism-based; set-up: dose 10 mg/kg, time < 24 hr, route oral; settings: in vivo
# [15] = Apparent volume of distribution in Sprague-Dawley rat at 10 mg/kg, iv after 15 mins to 24 hrs by LC-MS/MS method; format: ADME, organism-based; settings: in vivo, read-out: Vz (converted); method in brief: as §1
# HEY [16] = assay: Antimigratory activity in human HEY cells after 24 hrs by crystal violet staining-based Transwell assay; format: functional, cell-based; method in brief: as §2
# [17] = AUC (0 to infinity) in Sprague-Dawley rat at 10 mg/kg, iv after 15 mins to 24 hrs by LC-MS/MS method; format: ADME, organism-based; set-up: dose 10 mg/kg, time infinity, route intravenous; settings: in vivo
# HEY [18] = assay: Antiinvasive activity in human HEY cells assessed as reduction in number of cells invading matrigel membrane at 50 uM after 24 hrs by crystal violet staining-based Transwell assay; format: functional; set-up: scale not given: the % may be the effect or the level left; method in brief: as §2
# [19] = AUC (0 to infinity) in Sprague-Dawley rat at 10 mg/kg, po after 15 mins to 24 hrs by LC-MS/MS method; format: ADME, organism-based; set-up: dose 10 mg/kg, route oral, time infinity; settings: in vivo
# 72 kDa type IV collagenase, sequence (P08253 whole entry): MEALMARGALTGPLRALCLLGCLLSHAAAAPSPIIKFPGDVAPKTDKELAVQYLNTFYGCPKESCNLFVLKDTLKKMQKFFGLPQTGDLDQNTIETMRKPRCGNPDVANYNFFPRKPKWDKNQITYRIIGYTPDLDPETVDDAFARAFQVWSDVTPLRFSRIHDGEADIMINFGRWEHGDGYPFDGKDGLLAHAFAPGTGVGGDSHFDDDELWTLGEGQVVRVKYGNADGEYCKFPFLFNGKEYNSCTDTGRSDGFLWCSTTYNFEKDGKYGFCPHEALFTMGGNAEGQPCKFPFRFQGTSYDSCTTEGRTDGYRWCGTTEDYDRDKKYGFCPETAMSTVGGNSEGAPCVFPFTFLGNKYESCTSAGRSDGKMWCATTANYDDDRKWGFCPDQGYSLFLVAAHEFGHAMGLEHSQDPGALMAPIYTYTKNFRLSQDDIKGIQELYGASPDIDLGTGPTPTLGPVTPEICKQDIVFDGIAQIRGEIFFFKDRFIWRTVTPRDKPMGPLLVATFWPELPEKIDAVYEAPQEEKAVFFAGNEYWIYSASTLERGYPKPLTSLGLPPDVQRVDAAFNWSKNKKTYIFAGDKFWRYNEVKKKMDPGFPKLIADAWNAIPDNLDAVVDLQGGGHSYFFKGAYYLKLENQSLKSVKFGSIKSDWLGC
# Matrix metalloproteinase-9, sequence (P14780 whole entry): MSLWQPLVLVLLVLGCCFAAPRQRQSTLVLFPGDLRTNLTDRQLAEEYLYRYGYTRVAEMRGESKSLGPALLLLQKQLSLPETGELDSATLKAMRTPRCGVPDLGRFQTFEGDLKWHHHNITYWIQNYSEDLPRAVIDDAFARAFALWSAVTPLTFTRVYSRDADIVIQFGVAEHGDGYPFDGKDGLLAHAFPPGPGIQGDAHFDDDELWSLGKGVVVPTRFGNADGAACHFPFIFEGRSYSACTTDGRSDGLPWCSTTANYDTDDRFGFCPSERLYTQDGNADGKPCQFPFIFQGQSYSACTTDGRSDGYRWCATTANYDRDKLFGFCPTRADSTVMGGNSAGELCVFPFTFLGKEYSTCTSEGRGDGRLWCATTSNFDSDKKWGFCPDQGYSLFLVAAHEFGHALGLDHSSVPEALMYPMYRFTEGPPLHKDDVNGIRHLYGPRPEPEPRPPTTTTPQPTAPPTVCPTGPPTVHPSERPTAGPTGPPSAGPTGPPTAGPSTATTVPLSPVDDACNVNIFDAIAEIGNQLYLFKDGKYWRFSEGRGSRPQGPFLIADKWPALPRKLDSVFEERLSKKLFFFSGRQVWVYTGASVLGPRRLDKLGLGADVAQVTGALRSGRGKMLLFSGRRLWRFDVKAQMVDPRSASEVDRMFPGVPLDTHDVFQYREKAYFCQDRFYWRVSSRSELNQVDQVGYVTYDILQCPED
SMILES,Ratio IC50 [1],IC50 [2],IC50 [3],further results
CNC(=O)[C@H](Cc1c[nH]c2ccccc12)NC(=O)[C@@H](CC(=O)Nc1cccc(N)c1)CC(C)C,6.59,0.00205 µM,0.0135 µM,–
CNC(=O)[C@H](Cc1c[nH]c2ccccc12)NC(=O)[C@@H](CC(=O)Nc1ccccc1N)CC(C)C,8310,0.00019 µM,1.58 µM,bioavailability [4]: 4%; half-life [5]: 7.88 h; CL/F [6]: 1190 mL/min/kg; Activity (HEY [7]): 84.6%; Activity (HEY [8]): Dose-dependent effect; AUC(0-t) at 24 h [9]: 3070 ng·h/mL; half-life [10]: 5.64 h; logP [11]: 1.91; Vz (Rattus norvegicus): 579.41 L/kg; Activity (HEY [12]): Non-toxic; clearance [13]: 52.2 mL/min/kg; AUC(0-t) at 24 h [14]: 36.2 ng·h/mL; Vd [15]: 35.8 L/kg; Activity (HEY [16]): Dose-dependent effect; AUC(0-inf) [17]: 3210 ng·h/mL; Activity (HEY [18]): 84.6%; AUC(0-inf) [19]: 140 ng·h/mL
CNC(=O)[C@H](Cc1c[nH]c2ccccc12)NC(=O)[C@@H](CC(=O)Nc1ccc(C(=O)c2ccccc2)cc1N)CC(C)C,inactive,> 10 µM,> 10 µM,–
CNC(=O)[C@H](Cc1c[nH]c2ccccc12)NC(=O)[C@@H](CC(=O)Nc1ccc(Br)cc1N)CC(C)C,1.25,0.0218 µM,0.0273 µM,–
CNC(=O)[C@H](Cc1c[nH]c2ccccc12)NC(=O)[C@@H](CC(=O)Nc1ccc(F)cc1N)CC(C)C,3.52,0.0022 µM,0.00775 µM,–
CNC(=O)[C@H](Cc1c[nH]c2ccccc12)NC(=O)[C@@H](CC(=O)Nc1ccc(C)cc1N)CC(C)C,inactive,> 10 µM,7.3 µM,–
CNC(=O)[C@H](Cc1c[nH]c2ccccc12)NC(=O)[C@@H](CC(=O)NO)CC(C)C [ILOMASTAT],–,–,–,bioavailability [4]: 0%; half-life [5]: 0.25 h; AUC(0-t) at 24 h [9]: 2510 ng·h/mL; logP [11]: 1.04; clearance [13]: 66.5 mL/min/kg; Vd [15]: 1.43 L/kg; AUC(0-inf) [17]: 2510 ng·h/mL
CNC(=O)[C@H](Cc1c[nH]c2ccccc12)NC(=O)[C@@H](CC(=O)Nc1ccccc1NC(C)=O)CC(C)C,inactive,> 10 µM,0.155 µM,–
CNC(=O)[C@H](Cc1c[nH]c2ccccc12)NC(=O)[C@@H](CC(=O)Nc1ccc(C(F)(F)F)cc1N)CC(C)C,inactive,> 10 µM,> 10 µM,–

# From ChEMBL document CHEMBL3792275 (Bioorg Med Chem Lett, 2016)
